Results published in ChEMBL document CHEMBL1123185, “Organic phosphorus compounds. 1. 4-(Benzothiazol-2-yl)benzylphosphonate as potent calcium antagonistic vasodilator” (J Med Chem, 1986).
The source made the active and inactive calls. The calls are words filed in the database; no cut-off is given here.

How the values were obtained:
Cavia porcellus [1] = species: Cavia porcellus; assay: Effect on maximum increase in coronary flow in isolated guinea pig heart at a dose of 10 (ug/heart); Inactive; type: functional
Canis familiaris [2] = assay: Compound was tested for max increase in blood flow through circumflex branch of left coronary artery, 5 min after administration; type: functional, Canis lupus familiaris
Procedure, shortened: (§1)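 Anesthetized dogs (12-22 kg; pentobarbital sodium 35 mg/kg ip, supportive respiration) underwent left thoracotomy at the fourth intercostal space. Flow in the left coronary artery branch was recorded with an electromagnetic flow meter and expressed as percent increase. Compound in 0.5% CMC (10 mg/mL) was given intraduodenally at 10 mg/kg. Values are mean ± SE, six experiments.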

Canis familiaris [3] = assay: Compound was tested for max increase in blood flow through cicumflex branch of left coronary artery, 30 min after administration; type: functional, Canis lupus familiaris; procedure, shortened: as §1
Canis familiaris [4] = assay: Change in the mean blood pressure and hypotensive action was measured in dogs at 10 mg/kg dose, 120 min after id administration; type: functional, Canis lupus familiaris; details: route intraduodenal
Procedure, shortened: (§2)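 Dogs of 12-22 kg were anesthetized with pentobarbital sodium (35 mg/kg ip), given supportive respiration, and opened by left thoracotomy at the fourth intercostal space. Compound was suspended in 0.5% CMC (10 mg/mL) and given intraduodenally via cannula at 10 mg/kg. Blood pressure was taken by carotid cannula and pressure transducer, and heart rate from the ECG. Values are mean ± SE, six experiments.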

Canis familiaris [5] = assay: Change in the mean blood pressure and hypotensive action was measured in dogs at 10 mg/kg dose, 60 min after id administration; type: functional, Canis lupus familiaris; details: route intraduodenal; procedure, shortened: as §2
Canis familiaris [6] = assay: Change in the heart rate and hypotensive action was measured in dogs at 10 mg/kg dose, 30 min after id administration; type: functional, Canis lupus familiaris; details: route intraduodenal; procedure, shortened: as §2
Cavia porcellus [7] = species: Cavia porcellus; assay: pA2 was measured as Calcium antagonistic activity
Canis familiaris [8] = assay: Change in the heart rate and hypotensive action was measured in dogs at 10 mg/kg dose, 60 min after id administration; type: functional, Canis lupus familiaris; details: route intraduodenal; procedure, shortened: as §2
Canis familiaris [9] = assay: Compound was tested for max increase in blood flow through cicumflex branch of left coronary artery, 120 min after administration; type: functional, Canis lupus familiaris; procedure, shortened: as §1
Canis familiaris [10] = assay: Change in the mean blood pressure and hypotensive action was measured in dogs at 10 mg/kg dose, 5 min after id administration; type: functional, Canis lupus familiaris; details: route intraduodenal; procedure, shortened: as §2
Canis familiaris [11] = assay: Change in the mean blood pressure and hypotensive action was measured in dogs at 10 mg/kg dose, 30 min after id administration; type: functional, Canis lupus familiaris; details: route intraduodenal; procedure, shortened: as §2
Canis familiaris [12] = assay: Compound was tested for max increase in blood flow through cicumflex branch of left coronary artery, 60 min after administration; type: functional, Canis lupus familiaris; procedure, shortened: as §1
Canis familiaris [13] = assay: Change in the heart rate and hypotensive action was measured in dogs at 10 mg/kg dose, 120 min after id administration; type: functional, Canis lupus familiaris; details: route intraduodenal; procedure, shortened: as §2
Canis familiaris [14] = assay: Change in the heart rate and hypotensive action was measured in dogs at 10 mg/kg dose, 5 min after id administration; type: functional, Canis lupus familiaris; details: route intraduodenal; procedure, shortened: as §2
Cavia porcellus [15] = species: Cavia porcellus; assay: Maximum increase in coronary flow in isolated guinea pig heart at a dose of 10 ug.; type: functional
Procedure, shortened: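 Langendorff-perfused isolated guinea pig heart with oxygenated (95% O2/5% CO2) Krebs-Henseleit fluid at 34 ± 1 °C and 60 cm H2O perfusion pressure. Compound dissolved in propylene glycol at 100 µg/mL and infused at 0.1 mL/min. Coronary flow recorded by electromagnetic flow meter before and after infusion, expressed as percent gain. Mean ± SE of five experiments.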

Canis familiaris [16] = assay: Compound was tested for max increase in blood flow through cicumflex branch of left coronary artery, 5 min after administration; type: functional, Canis lupus familiaris; procedure, shortened: as §1

## Cc1ccc(-c2nc3ccccc3s2)cc1
Cavia porcellus [1]
  Increase: inactive

## CCOP(=O)(Cc1ccc(-c2nc3ccccc3s2)cc1)OCC [FOSTEDIL]
Canis familiaris [2]
  Increase: 28.2%
Canis familiaris [3]
  Increase: 65.2%
Canis familiaris [4]
  Change: -13.3 mmHg
Canis familiaris [5]
  Change: -12 mmHg
Canis familiaris [6]
  Change: -18.3 beats min-1
Cavia porcellus [7]
  Kb: 120 nM
Canis familiaris [8]
  Change: -20.8 beats min-1
Canis familiaris [9]
  Increase: 91.8%
Canis familiaris [10]
  Change: -13.4 mmHg
Canis familiaris [11]
  Change: -9.7 mmHg
Canis familiaris [12]
  Increase: 87.5%
Canis familiaris [13]
  Change: -18.7 beats min-1
Canis familiaris [14]
  Change: -6.9 beats min-1
Cavia porcellus [15]
  Increase: 79.9%

## CCOC(=O)Cc1ccc(-c2nc3ccccc3s2)cc1
Cavia porcellus [1]
  Increase: inactive

## O=P(O)(O)Cc1ccc(-c2nc3ccccc3s2)cc1
Cavia porcellus [1]
  Increase: inactive

## CCCOP(=O)(Cc1ccc(-c2nc3ccccc3s2)cc1)OCCC
Cavia porcellus [15]
  Increase: 62.4%

## COc1ccc([C@@H]2Sc3ccccc3N(CCN(C)C)C(=O)[C@@H]2OC(C)=O)cc1.Cl [DILTIAZEM HYDROCHLORIDE]
Canis familiaris [3]
  Increase: 85.5%
Canis familiaris [4]
  Change: -14.5 mmHg
Canis familiaris [5]
  Change: -13.8 mmHg
Canis familiaris [16]
  Increase: 6.5%
Canis familiaris [6]
  Change: -19.7 beats min-1
Cavia porcellus [7]
  Kb: 417 nM
Canis familiaris [8]
  Change: -29.2 beats min-1
Canis familiaris [9]
  Increase: 74.6%
Canis familiaris [10]
  Change: -2.7 mmHg
Canis familiaris [11]
  Change: -10.7 mmHg
Canis familiaris [12]
  Increase: 89.4%
Canis familiaris [13]
  Change: -27.2 beats min-1
Canis familiaris [14]
  Change: 3.2 beats min-1
Cavia porcellus [15]
  Increase: 63.9%

## CCOP(=O)(Cc1ccc(-c2nc3ccc(C)cc3s2)cc1)OCC
Cavia porcellus [15]
  Increase: 31.3%

## CCOP(=O)(Cc1ccc(-c2nc3cccc(O)c3s2)cc1)OCC
Cavia porcellus [15]
  Increase: 20.6%

## CCOP(=O)(Cc1ccc(-c2nc3ccc(NC(C)=O)cc3s2)cc1)OCC
Cavia porcellus [15]
  Increase: 48.7%

## CCOP(=O)(Cc1ccc(-c2nc3ccc(N)cc3s2)cc1)OCC.Cl
Cavia porcellus [15]
  Increase: 50%

## CCOP(=O)(Cc1ccc(-c2nc3cc(O)ccc3s2)cc1)OCC
Cavia porcellus [15]
  Increase: 49%

## CCOP(=O)(Cc1ccc(-c2nc3cc(OC(C)=O)ccc3s2)cc1)OCC
Cavia porcellus [15]
  Increase: 23.2%

## CCOP(=O)(Cc1ccc(-c2nc3ccc([N+](=O)[O-])cc3s2)cc1)OCC
Cavia porcellus [1]
  Increase: inactive

## CCOP(=O)(Cc1ccc(-c2nc3ccc(OC(C)=O)cc3s2)cc1)OCC
Cavia porcellus [15]
  Increase: 56.7%

## CCCCOP(=O)(Cc1ccc(-c2nc3ccccc3s2)cc1)OCCCC
Cavia porcellus [15]
  Increase: 37.3%

## CCOP(=O)(Cc1ccc(-c2nc3cccc(OC(C)=O)c3s2)cc1)OCC
Cavia porcellus [15]
  Increase: 71.7%

## CCOP(=O)(Cc1ccc(-c2nc3ccc(O)cc3s2)cc1)OCC
Cavia porcellus [15]
  Increase: 63.3%

## CC(C)OP(=O)(Cc1ccc(-c2nc3ccccc3s2)cc1)OC(C)C
Cavia porcellus [15]
  Increase: 75.6%

## COc1ccc(Cc2nccc3cc(OC)c(OC)cc23)cc1OC.Cl [PAPAVERINE HYDROCHLORIDE]
Cavia porcellus [15]
  Increase: 55.8%

## COP(=O)(Cc1ccc(-c2nc3ccccc3s2)cc1)OC
Cavia porcellus [15]
  Increase: 34.8%

## CCOP(=O)(Cc1ccc(-c2nc3ccc(Cl)cc3s2)cc1)OCC
Cavia porcellus [15]
  Increase: 54.6%

## CCOP(=O)(Cc1ccc(-c2nc3ccc(OC)cc3s2)cc1)OCC
Cavia porcellus [15]
  Increase: 20.1%
